Laboratory results published in paper PMC8207330 (Leukemia research, 2017).
Where “and” joins values, the source holds several entries; their conditions need not be identical. Equal entries are not always repeated. Where two headings read alike, the source gives them in different places.

Columns and labels:
[1] = system: patients with JAK2^V617F-positive myelofibrosis, essential thrombocythemia, or polycythemia vera; format: in vivo
[2] = system: patients with JAK2^V617F-positive myelofibrosis, essential thrombocythemia, or polycythemia vera; experiment: Clinical efficacy; format: in vivo, human
Summary of the method: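 Multicentre, nonrandomised, open-label phase 1 of the oral test compound given once daily in 28-day cycles. 3 + 3 escalation through 30, 60, 120, 240 and 200 mg. A 120 mg lead-in for 14–28 days was followed by 200 or 300 mg, and 120 mg was used for dose confirmation. Response was scored by IWG clinical-improvement criteria, or European LeukemiaNet criteria for PV/ET, with duration counted in cycles. Analysis was descriptive.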

[3] = Pharmacokinetics in patients; format: in vivo, human
[4] = cohort 6, 120 mg (Cycle 1a), N = 8
[5] = cohort 6, 200 mg (Cycle 1b), N = 7
[6] = cohort 7, 120 mg (Cycle 1a), N = 6
[7] = cohort 7, 300 mg (Cycle 1b), N = 5
[8] = cohort L (withdrawn in lead-in phase), 120 mg, N = 1
[9] = cycle 1, cohort 1, 30 mg, N = 3
[10] = cycle 1, cohort 2, 60 mg, N = 3
[11] = cycle 1, cohort 3, 120 mg, N = 10
[12] = cycle 1, cohort 4, 240 mg, N = 3
[13] = cycle 1, cohort 5, 200 mg, N = 3

Cc1cc(Nc2cc(CN3CCOCC3)c3nc(C)c(Cc4ccc(Cl)cc4F)n3n2)n[nH]1 [gandotinib]
Patients with ≥ 1 SAE possibly related to study drug ([1]; 30 mg (N = 3)): 0 n%
SAE possibly related: Anemia ([1]; 30 mg (N = 3)): 0 n%
SAE possibly related: Blood creatinine increased ([1]; 30 mg (N = 3)): 0 n%
SAE possibly related: Hyperkalemia ([1]; 30 mg (N = 3)): 0 n%
SAE possibly related: Hyperuricemia ([1]; 30 mg (N = 3)): 0 n%
SAE possibly related: Renal failure, acute ([1]; 30 mg (N = 3)): 0 n%
Patients with ≥ 1 SAE possibly related to study drug ([1]; 60 mg (N = 7)): 0 n%
SAE possibly related: Anemia ([1]; 60 mg (N = 7)): 0 n%
SAE possibly related: Blood creatinine increased ([1]; 60 mg (N = 7)): 0 n%
SAE possibly related: Hyperkalemia ([1]; 60 mg (N = 7)): 0 n%
SAE possibly related: Hyperuricemia ([1]; 60 mg (N = 7)): 0 n%
SAE possibly related: Renal failure, acute ([1]; 60 mg (N = 7)): 0 n%
Patients with ≥ 1 SAE possibly related to study drug ([1]; 120 mg (N = 34)): 0 n%
SAE possibly related: Anemia ([1]; 120 mg (N = 34)): 0 n%
SAE possibly related: Blood creatinine increased ([1]; 120 mg (N = 34)): 0 n%
SAE possibly related: Hyperkalemia ([1]; 120 mg (N = 34)): 0 n%
SAE possibly related: Hyperuricemia ([1]; 120 mg (N = 34)): 0 n%
SAE possibly related: Renal failure, acute ([1]; 120 mg (N = 34)): 0 n%
DLTs observed ([1]; 200 mg): 3 DLTs
Patients with ≥ 1 SAE possibly related to study drug ([1]; 200 mg (N = 15)): 4 (26.7) n%
SAE possibly related: Anemia ([1]; 200 mg (N = 15)): 1 (6.7) n%
SAE possibly related: Blood creatinine increased ([1]; 200 mg (N = 15)): 3 (20.0) n%
SAE possibly related: Hyperkalemia ([1]; 200 mg (N = 15)): 0 (0.0) n%
SAE possibly related: Hyperuricemia ([1]; 200 mg (N = 15)): 1 (6.7) n%
SAE possibly related: Renal failure, acute ([1]; 200 mg (N = 15)): 1 (6.7) n%
Patients with ≥ 1 SAE possibly related to study drug ([1]; 240 mg (N = 3)): 1 (33.3) n%
SAE possibly related: Anemia ([1]; 240 mg (N = 3)): 0 n%
SAE possibly related: Blood creatinine increased ([1]; 240 mg (N = 3)): 1 (33.3) n%
SAE possibly related: Hyperkalemia ([1]; 240 mg (N = 3)): 0 n%
SAE possibly related: Hyperuricemia ([1]; 240 mg (N = 3)): 0 n%
SAE possibly related: Renal failure, acute ([1]; 240 mg (N = 3)): 0 n%
Patients with ≥ 1 SAE possibly related to study drug ([1]; 300 mg (N = 5)): 1 (20.0) n%
SAE possibly related: Anemia ([1]; 300 mg (N = 5)): 0 n%
SAE possibly related: Blood creatinine increased ([1]; 300 mg (N = 5)): 0 n%
SAE possibly related: Hyperkalemia ([1]; 300 mg (N = 5)): 0 n%
SAE possibly related: Hyperuricemia ([1]; 300 mg (N = 5)): 0 n%
SAE possibly related: Renal failure, acute ([1]; 300 mg (N = 5)): 1 (20.0) n%
TEAE: nausea ([1]; 16 of 38 patients, majority grade 1): 42.1%
TEAE: diarrhea ([1]; 21 of 38 patients, majority grade 1): 55.3%
Patients with ≥ 1 SAE possibly related to study drug ([1]; Grade 3 and above, Total): 6 (15.8) n%
SAE possibly related: Anemia ([1]; Grade 3 and above, Total): 1 (2.6) n%
SAE possibly related: Blood creatinine increased ([1]; Grade 3 and above, Total): 1 (2.6) n%
SAE possibly related: Hyperkalemia ([1]; Grade 3 and above, Total): 0 n%
SAE possibly related: Hyperuricemia ([1]; Grade 3 and above, Total): 2 (5.3) n%
SAE possibly related: Renal failure, acute ([1]; Grade 3 and above, Total): 2 (5.3) n%
Patients with ≥ 1 SAE possibly related to study drug ([1]; Grade 4 and above, Total): 2 (5.3) n%
SAE possibly related: Anemia ([1]; Grade 4 and above, Total): 0 n%
SAE possibly related: Blood creatinine increased ([1]; Grade 4 and above, Total): 0 n%
SAE possibly related: Hyperkalemia ([1]; Grade 4 and above, Total): 0 n%
SAE possibly related: Hyperuricemia ([1]; Grade 4 and above, Total): 2 (5.3) n%
SAE possibly related: Renal failure, acute ([1]; Grade 4 and above, Total): 0 n%
SAE possibly related: Renal failure, acute ([1]; Total (N = 38), 2 MF, 1 ET, 1 PV): 4 (10.5) [2 MF, 1 ET, 1 PV] n%
SAE possibly related: Anemia ([1]; Total (N = 38), MF): 1 (2.6) MF n%
SAE possibly related: Blood creatinine increased ([1]; Total (N = 38), MF): 5 (13.2) MF n%
SAE possibly related: Hyperkalemia ([1]; Total (N = 38), MF): 1 (2.6) MF n%
SAE possibly related: Hyperuricemia ([1]; Total (N = 38), MF): 2 (5.3) MF n%
DLT: Blood creatinine increased [1, 4]: 3 (37.5) n (%)
DLT: Hyperkalemia [1, 4]: 0 n (%)
DLT: Hyperuricemia [1, 4]: 0 n (%)
DLT: Renal failure acute [1, 4]: 0 n (%)
Patients with DLT [1, 4]: 3 (37.5) n (%)
DLT: Blood creatinine increased [1, 5]: 3 (42.9) n (%)
DLT: Hyperkalemia [1, 5]: 0 n (%)
DLT: Hyperuricemia [1, 5]: 0 n (%)
DLT: Renal failure acute [1, 5]: 0 n (%)
Patients with DLT [1, 5]: 3 (42.9) n (%)
DLT: Blood creatinine increased [1, 6]: 0 n (%)
DLT: Hyperkalemia [1, 6]: 0 n (%)
DLT: Hyperuricemia [1, 6]: 0 n (%)
DLT: Renal failure acute [1, 6]: 0 n (%)
Patients with DLT [1, 6]: 0 n (%)
DLT: Blood creatinine increased [1, 7]: 1 (20.0) n (%)
DLT: Hyperkalemia [1, 7]: 0 n (%)
DLT: Hyperuricemia [1, 7]: 0 n (%)
DLT: Renal failure acute [1, 7]: 1 (20.0) n (%)
Patients with DLT [1, 7]: 2 (40.0) n (%)
DLT: Blood creatinine increased [1, 8]: 0 n (%)
DLT: Hyperkalemia [1, 8]: 0 n (%)
DLT: Hyperuricemia [1, 8]: 0 n (%)
DLT: Renal failure acute [1, 8]: 0 n (%)
Patients with DLT [1, 8]: 0 n (%)
DLT: Blood creatinine increased ([1]; cycle 1, Total, N = 37): 5 (13.5) n (%)
DLT: Hyperkalemia ([1]; cycle 1, Total, N = 37): 1 (2.7) n (%)
DLT: Hyperuricemia ([1]; cycle 1, Total, N = 37): 2 (5.4) n (%)
DLT: Renal failure acute ([1]; cycle 1, Total, N = 37): 1 (2.7) n (%)
Patients with DLT ([1]; cycle 1, Total, N = 37): 9 (24.3) n (%)
DLT: Blood creatinine increased [1, 9]: 0 n (%)
DLT: Hyperkalemia [1, 9]: 0 n (%)
DLT: Hyperuricemia [1, 9]: 0 n (%)
DLT: Renal failure acute [1, 9]: 0 n (%)
Patients with DLT [1, 9]: 0 n (%)
DLT: Blood creatinine increased [1, 10]: 0 n (%)
DLT: Hyperkalemia [1, 10]: 0 n (%)
DLT: Hyperuricemia [1, 10]: 0 n (%)
DLT: Renal failure acute [1, 10]: 0 n (%)
Patients with DLT [1, 10]: 0 n (%)
DLT: Blood creatinine increased [1, 11]: 0 n (%)
DLT: Hyperkalemia [1, 11]: 0 n (%)
DLT: Hyperuricemia [1, 11]: 0 n (%)
DLT: Renal failure acute [1, 11]: 0 n (%)
Patients with DLT [1, 11]: 0 n (%)
DLT: Blood creatinine increased [1, 12]: 0 n (%)
DLT: Hyperkalemia [1, 12]: 0 n (%)
DLT: Hyperuricemia [1, 12]: 1 (33.3) n (%)
DLT: Renal failure acute [1, 12]: 0 n (%)
Patients with DLT [1, 12]: 1 (33.3) n (%)
DLT: Blood creatinine increased [1, 13]: 1 (33.3) n (%)
DLT: Hyperkalemia [1, 13]: 1 (33.3) n (%)
DLT: Hyperuricemia [1, 13]: 1 (33.3) n (%)
DLT: Renal failure acute [1, 13]: 0 n (%)
Patients with DLT [1, 13]: 3 (100) n (%)
DLTs observed ([1]; first 3 tested doses (30, 60, 120 mg)): No DLTs
treatment discontinuation due to renal failure ([1]; most frequent adverse event resulting in discontinuation): 4 patients
partial response ([2]; ET (1 patient enrolled)): One
duration of clinic-hematologic partial response ([2]; PV patients): 3–16 cycles
JAK2^V617F allele burden reduction of ≥50% at any time ([2]; across all cohorts): 5 of 36
palpable spleen length reduction of ≥ 50% at any time during therapy ([2]; across all cohorts): 20/32 and 20 of 32
no clinic-hematologic response ([2]; of the 6 patients with PV): 3 patients
clinic-hematologic partial response ([2]; of the 6 patients with PV (2 in cohort 6, 1 in cohort 7)): 3 patients
Vd/F ([3]; human, plasma, oral): 682 L
half-life ([3]; human, plasma, oral): ~6 h
apparent clearance (CL/F) ([3]; mean value, CV of 68): 80.7 L/h
time at which maximum plasma concentration (Cmax) was reached ([3]; on average, after single and multiple doses): 4 h
